Drawing on the RNAGym collection of RNA variant scans (doi:10.1126/science.aae0568), this text covers yeast fitness for 167 variants.

To fix the notation:
B1: tRNA (parent)
chain: GUUCCGUUGGCGUAAUGGUAACGCGUCUCCCUCCUAAGGAGAAGACUGCGGGUUCGAGUCCCGUACGGAACG

Variants at the floor of the assay were thinned out.

This data set covers variants of B1. Kind of data set: yeast fitness relative to wild type (ratio to wild type); higher = fitter; tRNA-Arg(CCU), competitive growth, 37 C, YPD. The gist of the method: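 Start and end populations of a pooled competition were compared by 100-nucleotide paired-end sequencing of gene amplicons. The Saccharomyces cerevisiae strains carried tRNA-Arg(CCU) gene variants at the native genomic locus, synthesised with a 3% per-site mutation rate at 69 sites, and competed in YPD at 37°C for 24 hours in six parallel replicates. Darwinian fitness relative to wild type was based on the change in genotype frequencies. Genotypes required ≥ 100 starting reads, and estimates < 0.5 were set to 0.5.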
In the case of C4G A37C G38A G63A, the yeast fitness was at most 0.5.

Take C4G A21U C49U G56C: the yeast fitness was at most 0.5.

C4G C27A G48A: the yeast fitness came to 0.571.

As to C4G C11G U47A C49U, the yeast fitness is at most 0.5.

In the case of C4G A37U G51A G52C U59C, the yeast fitness is at most 0.5.

On to C4G A40C, for which the yeast fitness was found to be 0.811.

As for C4G C46U G67C, the yeast fitness came out at 0.597.

For the variant C4G A20U C60G C62G, the yeast fitness was found to be 0.584.

Consider C4G C11G U26A A65G, for which the yeast fitness was at most 0.5.

C4G C11U A14G: the yeast fitness is 0.556.

Take C4G C24G U26G G39C C49G A65G: the yeast fitness is at most 0.5.

Turning to C4G A21G, the yeast fitness came out at 0.997.

C4G A21U: the yeast fitness stood at 0.696.

Take C4G A57U U59G: the yeast fitness was at most 0.5.

Take C4G C11G C22U C46G: the yeast fitness was at most 0.5.

As to C4G C11G C22U C46U, the yeast fitness is at most 0.5.

Take C4G A40U C66U: the yeast fitness turned out to be 0.571.

With C4G C34A, the yeast fitness came to 0.762.

C4G C5U G12C: the yeast fitness is at most 0.5.

Take C4G C33G A36C C66U: the yeast fitness is at most 0.5.

Regarding C4G A42U G68C, the yeast fitness is at most 0.5.

C4G C55U G63A G68C: the yeast fitness is at most 0.5.

Regarding C4G C5U A65G A70C, the yeast fitness is at most 0.5.

Turning to C4G C27A C46U G67C, the yeast fitness was at most 0.5.

Consider C4G A43C C61A, for which the yeast fitness stood at 0.551.

Consider C4G C11A C30G C60A, for which the yeast fitness is at most 0.5.

For the variant C4G C27G A65U G68U, the yeast fitness was 0.562.

Take C4G C24G C33G G63A: the yeast fitness was 0.554.

Take C4G C5G C11U G56A C61A: the yeast fitness was at most 0.5.

On to C4G C5G U8C G23C C29U A45U G68A, for which the yeast fitness is 0.59.

C4G C30G A42C C55G: the yeast fitness was at most 0.5.

Take C4G C27U C49U: the yeast fitness was at most 0.5.

As for C4G A20U A57U C66U, the yeast fitness is at most 0.5.

C4G C30U C49U: the yeast fitness is 0.604.

For the variant C4G C24U U47C, the yeast fitness was 0.673.

C4G C27A C61A C66U A69C: the yeast fitness is at most 0.5.

As to C4G C27A C31U, the yeast fitness was at most 0.5.

Turning to C4G C33G A42U U47G U54A C61A, the yeast fitness was at most 0.5.

On to C4G A42U G48A, for which the yeast fitness was 0.575.

Regarding C4G C60A, the yeast fitness amounted to 0.642.

As for C4G C24A C46U U64C, the yeast fitness was at most 0.5.

Take C4G C49G G67A: the yeast fitness was at most 0.5.

Take C4G C5G G10A G18A A42C: the yeast fitness is at most 0.5.

With C4G C5U U16A C34A G68C, the yeast fitness was 0.508.

For C4G C30G C33A, the yeast fitness is at most 0.5.

Take C4G A15G G23A C34G G68A: the yeast fitness is at most 0.5.

C4G C5G A20G A21U C34G C46A C61A: the yeast fitness was at most 0.5.

Take C4G C11A G17A A20G C27U A43U C49G C60U: the yeast fitness is at most 0.5.

Consider C4G A40U A45U U47C, for which the yeast fitness is at most 0.5.

With C4G A21U C66G, the yeast fitness is at most 0.5.

Take C4G C33G G67A: the yeast fitness was at most 0.5.

Consider C4G C11G A36G C55U C61A, for which the yeast fitness is 0.52.

Regarding C4G A36U U53A G68A A69G, the yeast fitness is at most 0.5.

C4G C33G U35C U59A A69U: the yeast fitness is at most 0.5.

As to C4G A40U C46U G67U, the yeast fitness came out at 0.602.

For the variant C4G A14U C24G C31G C61G, the yeast fitness is at most 0.5.

Regarding C4G A20C U26G C33U G44C U59A G67A, the yeast fitness is at most 0.5.

Regarding C4G C22U G50C, the yeast fitness was at most 0.5.

On to C4G C29G A36C A37U A40C A45G G51A, for which the yeast fitness came to 0.503.

Turning to C4G A15G A37U A40C G48A G50C, the yeast fitness is 0.515.

Turning to C4G A36U C62G, the yeast fitness is 0.54.

With C4G C29G C46U, the yeast fitness was at most 0.5.

Take C4G C11G U26A U54A C60U: the yeast fitness is at most 0.5.

Regarding C4G C33U A43C, the yeast fitness was at most 0.5.

As to C4G A20U C31G A65U, the yeast fitness is at most 0.5.

C4G C5G C11A G38A C49U: the yeast fitness was at most 0.5.

Consider C4G A14U C60A, for which the yeast fitness is 0.553.

On to C4G C5G A14U C49G A57U G63A G67A, for which the yeast fitness was found to be 0.631.

In the case of C4G C31G, the yeast fitness was determined as 0.761.

With C4G C5G A43G, the yeast fitness was determined as 0.556.

For the variant C4G A15U A21G G56A, the yeast fitness is 0.626.

C4G C24U C62A C66U: the yeast fitness is at most 0.5.

As to C4G C11G C31U G41C U54G, the yeast fitness was 0.707.

As for C4G C5U A42G A45U C66U, the yeast fitness is at most 0.5.

As for C4G C5U C31G A43U, the yeast fitness was at most 0.5.

As for C4G C11U A14G C55G G68C, the yeast fitness is at most 0.5.

Consider C4G A20G A70C, for which the yeast fitness is 0.758.

Consider C4G A45U C49U A65U, for which the yeast fitness is at most 0.5.

As for C4G C22A U35A, the yeast fitness was at most 0.5.

As to C4G A40G G48A G56C, the yeast fitness is at most 0.5.

With C4G A15U U54G C55U, the yeast fitness came out at 0.51.

With C4G C55U G68C, the yeast fitness worked out at 0.56.

For C4G C24A, the yeast fitness came out at 0.634.

Take C4G C5U A42G G67A: the yeast fitness was at most 0.5.

In the case of C4G C55A A57U, the yeast fitness is at most 0.5.

As for C4G C30U A40G C60G, the yeast fitness was at most 0.5.

On to C4G C22G A45C C55U, for which the yeast fitness was at most 0.5.

Turning to C4G C22U C34G A36U C61U, the yeast fitness is at most 0.5.

As to C4G C22U U32C U64C, the yeast fitness is at most 0.5.

Turning to C4G C30G G50U C66U, the yeast fitness came to 0.588.

With C4G C5G G9A C49A, the yeast fitness turned out to be 0.739.

In the case of C4G A15C G50C U54C, the yeast fitness was at most 0.5.

On to C4G C11A A42U, for which the yeast fitness is at most 0.5.

Turning to C4G C22U G38C, the yeast fitness is at most 0.5.

For the variant C4G C5U G68A, the yeast fitness was determined as 0.602.

For C4G A15U C29A G48A A65U, the yeast fitness is 0.53.

On to C4G C11U A42U G58A A69U, for which the yeast fitness is at most 0.5.

As for C4G C11G A65C, the yeast fitness is 0.576.

For the variant C4G C11A U19C G23C, the yeast fitness stood at 0.524.

Take C4G A21G C22U U28A U35C: the yeast fitness was at most 0.5.

For C4G A36U, the yeast fitness is 0.663.

In the case of C4G A36C, the yeast fitness was found to be 0.745.

Regarding C4G C29A C33G A45C G67C, the yeast fitness was at most 0.5.

Turning to C4G A15C U28C C55G A57U, the yeast fitness is at most 0.5.

C4G C22U G68C: the yeast fitness was at most 0.5.

With C4G C29U G56A A65C A70C, the yeast fitness came to 0.77.

Consider C4G C11G C46U U59C C62G A65U, for which the yeast fitness was at most 0.5.

On to C4G C11U, for which the yeast fitness was determined as 0.967.

Consider C4G C11G, for which the yeast fitness was found to be 0.623.

Regarding C4G C11A A14C C33G A36C A37C A42C A65U, the yeast fitness is at most 0.5.

As to C4G C31G A40G C62A, the yeast fitness was at most 0.5.

In the case of C4G A65C, the yeast fitness was 0.733.

As to C4G C30G U32C, the yeast fitness is at most 0.5.

For C4G C27U G41C A42C, the yeast fitness is at most 0.5.

As to C4G C29A C46A, the yeast fitness is at most 0.5.

Take C4G A21C C27A U28G: the yeast fitness stood at 0.614.

In the case of C4G A36U C60G, the yeast fitness is 0.655.

As to C4G A45G C62A, the yeast fitness is 0.554.

Take C4G C34A C66U: the yeast fitness is at most 0.5.

Take C4G C22U C34G G63C: the yeast fitness is at most 0.5.

Turning to C4G A14U C30U G48C, the yeast fitness was at most 0.5.

As for C4G A15U G18C G23C C24G G56C, the yeast fitness is at most 0.5.

As for C4G C30G C33A A70G, the yeast fitness is at most 0.5.

Regarding C4G A14U C46U C60U A65C, the yeast fitness is at most 0.5.

As to C4G C11U A36U G52C, the yeast fitness was at most 0.5.

Regarding C4G A15G G23A C34G G67U, the yeast fitness is at most 0.5.

In the case of C4G C27G C34U A37C C55U, the yeast fitness is at most 0.5.

For C4G C34A U54C, the yeast fitness is 0.54.

As to C4G C22U, the yeast fitness is 0.976.

Consider C4G C22G, for which the yeast fitness is 0.787.

In the case of C4G C46U G48A, the yeast fitness was 1.04.

As to C4G C22G C33U A36C A40U, the yeast fitness is 0.663.

Consider C4G C34G A37U A42U C61U, for which the yeast fitness was at most 0.5.

Regarding C4G C11U C49U, the yeast fitness was determined as 0.562.

In the case of C4G C5A C11U C27G A65U G68U, the yeast fitness is at most 0.5.

Consider C4G A20U, for which the yeast fitness worked out at 0.659.

Turning to C4G A20C, the yeast fitness was 0.8.

In the case of C4G A20G, the yeast fitness is 0.966.

With C4G A15C C46A G67A, the yeast fitness is at most 0.5.

Take C4G C11U U19A U32A A37U U64C: the yeast fitness was at most 0.5.

Consider C4G C22G C29A A65C, for which the yeast fitness is at most 0.5.

In the case of C4G C27U C29G, the yeast fitness was at most 0.5.

For C4G C30G C55U, the yeast fitness was at most 0.5.

Turning to C4G A14U C66U, the yeast fitness is at most 0.5.

In the case of C4G C5U G44C G63A G67U, the yeast fitness is at most 0.5.

As for C4G C30U G41A, the yeast fitness was 0.532.

For C4G C11G C55U A70G, the yeast fitness is at most 0.5.

C4G C29G C49U: the yeast fitness worked out at 0.588.

Turning to C4G A20C C30A C31G C34A A37G C49A A57C G63A, the yeast fitness is at most 0.5.

In the case of C4G C27A A36G, the yeast fitness came out at 0.534.

For the variant C4G C11U A14G U32C, the yeast fitness was at most 0.5.

Take C4G C11A C30G C61G: the yeast fitness was at most 0.5.

Take C4G C11G U26A C60G: the yeast fitness is at most 0.5.

For C4G A20U A57U, the yeast fitness is at most 0.5.

Regarding C4G A21G G50A, the yeast fitness was determined as 0.718.

Turning to C4G A20U C29G C31A G38A, the yeast fitness is at most 0.5.

On to C4G A15U A37U, for which the yeast fitness came to 0.541.

For C4G C11A C66G, the yeast fitness was at most 0.5.

In the case of C4G A21G A45U C49U C60A, the yeast fitness was at most 0.5.

Turning to C4G A40C C49G C55G A69U, the yeast fitness was at most 0.5.

As to C4G C30G A40G A65C, the yeast fitness was at most 0.5.

Regarding C4G A21G G67C, the yeast fitness was found to be 0.631.

Regarding C4G C5G A14U A20C C34G A37C C49U, the yeast fitness was 0.559.

In the case of C4G C49U G52A C60G, the yeast fitness was at most 0.5.

Take C4G C11G C29A C30U: the yeast fitness was at most 0.5.

As to C4G A20U G25A, the yeast fitness is at most 0.5.

On to C4G C11U A14G C46G C55G C61G, for which the yeast fitness is at most 0.5.
